Reference: publication PMC3969088 (British Journal of Pharmacology, 2014)
Where no end group is shown, it is not given here.

How the values were obtained:
[1] = target: AM1 receptor, CLR V36A (HA-CLR V36A with FLAG-RAMP2) (human) (UniProt Q16602)
[2] = target: AM1 receptor, CLR I32A (HA-CLR I32A with FLAG-RAMP2) (human) (UniProt Q16602)
[3] = target: AM1 receptor, CLR M42A (HA-CLR M42A with FLAG-RAMP2) (human) (UniProt Q16602)
[4] = target: AM1 receptor, CLR I52A (HA-CLR I52A with FLAG-RAMP2) (human) (UniProt Q16602)
[5] = target: AM1 receptor, CLR Q33A (HA-CLR Q33A with FLAG-RAMP2) (human) (UniProt Q16602)
[6] = target: AM1 receptor, CLR L34A (HA-CLR L34A with FLAG-RAMP2) (human) (UniProt Q16602)
[7] = target: AM1 receptor, CLR G35A (HA-CLR G35A with FLAG-RAMP2) (human) (UniProt Q16602)
[8] = target: CGRP receptor, CLR M42A (HA-CLR M42A with RAMP1) (UniProt Q16602)
[9] = target: CGRP receptor, wild type (HA-CLR with RAMP1) (UniProt Q16602)
[10] = target: CGRP receptor, CLR L34A (HA-CLR L34A with RAMP1) (UniProt Q16602)
[11] = target: CGRP receptor, CLR Q45A (HA-CLR Q45A with RAMP1) (UniProt Q16602)
[12] = target: CGRP receptor, CLR G35A (HA-CLR G35A with RAMP1) (UniProt Q16602)
[13] = target: CGRP receptor, CLR T37A (HA-CLR T37A with RAMP1) (UniProt Q16602)
[14] = target: CGRP receptor, CLR I41A (HA-CLR I41A with RAMP1) (UniProt Q16602)
[15] = target: CGRP receptor, CLR I32A (HA-CLR I32A with RAMP1) (UniProt Q16602)
[16] = target: AM2 receptor, RAMP3 W84A (HA-CLR with RAMP3 W84A) (human) (UniProt Q16602)
[17] = target: AM2 receptor, RAMP3 W84F (HA-CLR with RAMP3 W84F) (human) (UniProt Q16602)
[18] = target: AM1 receptor, RAMP2 E101A (HA-CLR with FLAG-RAMP2 E101A) (human) (UniProt Q16602)
[19] = target: AM2 receptor, wild type (HA-CLR with RAMP3) (human) (UniProt Q16602)
[20] = target: AM2 receptor, CLR T37A (HA-CLR T37A with RAMP3) (human) (UniProt Q16602)
[21] = target: AM2 receptor, CLR I52A (HA-CLR I52A with RAMP3) (human) (UniProt Q16602)
[22] = target: AM2 receptor, CLR Q33A (HA-CLR Q33A with RAMP3) (human) (UniProt Q16602)
[23] = target: AM2 receptor, CLR I32A (HA-CLR I32A with RAMP3) (human) (UniProt Q16602)
[24] = target: AM2 receptor, wild type (HA-CLR with RAMP3) (human) (UniProt Q16602); remark: listed apart in the source
[25] = target: AM2 receptor, CLR M42A (HA-CLR M42A with RAMP3) (human) (UniProt Q16602)
[26] = target: AM2 receptor, CLR V36A (HA-CLR V36A with RAMP3) (human) (UniProt Q16602)
[27] = target: AM2 receptor, CLR G35A (HA-CLR G35A with RAMP3) (human) (UniProt Q16602)
[28] = target: AM2 receptor, CLR L34A (HA-CLR L34A with RAMP3) (human) (UniProt Q16602)
[29] = target: AM2 receptor, CLR I41A (HA-CLR I41A with RAMP3) (human) (UniProt Q16602)
[30] = target: AM2 receptor, CLR Q45A (HA-CLR Q45A with RAMP3) (human) (UniProt Q16602)
[31] = tested on: CLR mutants at the AM1 receptor; assay: specific binding of [125I]-rAM to CLR mutants at the AM1 receptor; parameters: species or system human; conditions: Cos7, 4°C 1 h
Summary of the method: (§1)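 Cos7 cells transiently cotransfected (PEI, 1 μg DNA/well total) with HA-tagged human CLR mutants plus FLAG-human RAMP2 (AM1) or untagged human RAMP3 (AM2). Cells incubated in DMEM/0.5% BSA with [125I]-rAM ([…], 30 000 cpm/well) at 4°C for 1 h, washed with ice-cold PBS, NaOH-solubilised and gamma-counted. […] Specific binding normalised to the WT mean.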

[32] = tested on: CLR mutants at the AM2 receptor; assay: specific binding of [125I]-rAM to CLR mutants at the AM2 receptor; parameters: species or system human; conditions: Cos7, 4°C 1 h
Summary of the method: as §1

Human adrenomedullin 2 (AM2-47) (from UniProt Q7Z4H4 101-148) (peptide)
pEC50, cAMP production in Cos7 cells [1]: 7.89 | pEC50, cAMP production in Cos7 cells [2]: 8.24 | pEC50, cAMP production in Cos7 cells [3]: 7.86 | pEC50, cAMP production in Cos7 cells [4]: 8.11 | pEC50, cAMP production in Cos7 cells [5]: 7.89 | pEC50, cAMP production in Cos7 cells [6]: 7.64 | pEC50, cAMP production in Cos7 cells [7]: 7.92 | pEC50, cAMP production in Cos7 cells [8]: 8.27 | pEC50, cAMP production in Cos7 cells; WT control paired with CLR G35A [9]: 8.4 | pEC50, cAMP production in Cos7 cells; WT control paired with CLR I32A [9]: 8.42 | pEC50, cAMP production in Cos7 cells; WT control paired with CLR I41A [9]: 8.31 | pEC50, cAMP production in Cos7 cells; WT control paired with CLR L34A [9]: 8.51 | pEC50, cAMP production in Cos7 cells; WT control paired with CLR M42A [9]: 8.33 | pEC50, cAMP production in Cos7 cells; WT control paired with CLR Q45A [9]: 8.65 | pEC50, cAMP production in Cos7 cells; WT control paired with CLR T37A [9]: 8.31 | pEC50, cAMP production in Cos7 cells; WT control paired with CLR V36A [9]: 8.42 | pEC50, cAMP production in Cos7 cells [10]: 8.44 | pEC50, cAMP production in Cos7 cells [11]: 7.97 | pEC50, cAMP production in Cos7 cells [12]: 8.04 | pEC50, cAMP production in Cos7 cells [13]: 7.47 | pEC50, cAMP production in Cos7 cells [14]: 7.23 | pEC50, cAMP production in Cos7 cells [15]: 8.52 | pEC50, cAMP production in Cos7 cells [16]: 9.02 | pEC50, cAMP production in Cos7 cells [17]: 9.38 | pEC50, cAMP production in Cos7 cells [18]: 7.39 | pEC50, cAMP production in Cos7 cells; WT control paired with RAMP3 W84A [19]: 9.62 | pEC50, cAMP production in Cos7 cells; WT control paired with RAMP3 W84F [19]: 9.63 | pEC50, cAMP production in Cos7 cells [20]: 7.7 | pEC50, cAMP production in Cos7 cells [21]: 9.12 | pEC50, cAMP production in Cos7 cells [22]: 8.56 | pEC50, cAMP production in Cos7 cells [23]: 9.47 | pEC50, cAMP production in Cos7 cells; WT control paired with CLR G35A [24]: 9.09 | pEC50, cAMP production in Cos7 cells; WT control paired with CLR I32A [24]: 9.83 | pEC50, cAMP production in Cos7 cells; WT control paired with CLR I41A [24]: 9.32 | pEC50, cAMP production in Cos7 cells; WT control paired with CLR I52A [24]: 9.29 | pEC50, cAMP production in Cos7 cells; WT control paired with CLR L34A [24]: 9.42 | pEC50, cAMP production in Cos7 cells; WT control paired with CLR M42A [24]: 8.82 | pEC50, cAMP production in Cos7 cells; WT control paired with CLR Q33A [24]: 8.59 | pEC50, cAMP production in Cos7 cells; WT control paired with CLR Q45A [24]: 8.95 | pEC50, cAMP production in Cos7 cells; WT control paired with CLR T37A [24]: 9.13 | pEC50, cAMP production in Cos7 cells; WT control paired with CLR V36A [24]: 9.09 | pEC50, cAMP production in Cos7 cells [25]: 8.61 | pEC50, cAMP production in Cos7 cells [26]: 8.62 | pEC50, cAMP production in Cos7 cells [27]: 8.78 | pEC50, cAMP production in Cos7 cells [28]: 9.13 | pEC50, cAMP production in Cos7 cells [29]: 8.47 | pEC50, cAMP production in Cos7 cells [30]: 8.94

[^125I]-rAM: rat AM (rAM) iodinated using iodobeads, purified by reverse phase HPLC; radioligand (YRQSMNQGSRSTGCRFGTCTMQKLAHQIYQFTDKDKDGMAPRNKISPQGY; ends and bridges not checked; also: 125I label, residue not given here)
specific binding of [125I]-rAM ([31]; CLR I52A (printed 152A)): retained binding | specific binding of [125I]-rAM ([31]; CLR M42A and Q45A): abolished | specific binding of [125I]-rAM ([31]; CLR T37A and I41A): abolished | specific binding of [125I]-rAM ([32]; CLR M42A and Q45A): retained | specific binding of [125I]-rAM ([32]; CLR T37A and I41A): abolished
